Experimental data of several laboratories.
Lines come from different studies, so protocols differ.
Target: Calcium/calmodulin-dependent protein kinase kinase 1 (CAMKK1, Homo sapiens, UniProt Q8N5S9)

Structure (SMILES)	effect on	mode	method	concentration	endpoint	value
Oc1ccc(-c2nc(-c3ccncc3)c(-c3ccc(F)cc3)[nH]2)cc1	cell-free assay			0.5 µM	remaining signal	123%
O=C(Nc1cnn(-c2csc(C(=O)NC3COC3)c2)c1)Nc1c(F)cccc1Cl	enzyme activity	inhibitor		5 µM	remaining activity	93.7%
CC1=C(C#N)C(c2ccc3c(c2)c(NC(=O)c2ccccc2C)nn3C)C(C#N)=C(C)N1	cell-free assay		competition with immobilised ligand	1 µM	remaining binding	100%
Cn1c2c(Cl)c(Cl)ccc2c2cn[nH]c(=O)c21	thermal stability		DSF	10 µM	ΔTm	0.5 °C
COc1cc(Cl)c(C(=O)N[C@@H](CN[C@H]2CC[C@@H](N)CC2)Cc2ccc(C#N)cc2)cc1-c1ccc(CN[C@H](C)c2ccc(C)cc2)o1	enzyme activity	inhibitor		1 µM	remaining activity	100%
CN1CC(Oc2cnc(C#N)cc2-c2ccn3nc(NC(=O)C4CC4)cc3c2)C1	enzyme activity	inhibitor		1 µM	inhibition	3%
N#CCCc1ccc2c(c1)-c1[nH]c3ccc([N+](=O)[O-])cc3c1CC(=O)N2	cell-free assay			0.5 µM	remaining signal	86.7%
Cn1c2c(Cl)c(Cl)ccc2c2cc(N)[nH]c(=O)c21	thermal stability		DSF	10 µM	ΔTm	0.7 °C
COc1cccc2c(NCc3ccccc3)nc(-n3c(N)nc4ccccc43)nc12	target engagement in cells	inhibitor	chemoproteomics	20 mM	inhibition	-24.9%
Cc1ccc(C(=O)NCc2ccsc2)cc1C#Cc1cn(C(C)C)c2ncnc(N)c12	enzyme activity	inhibitor		1 µM	activity vs control	84%
Cc1nc(N2CC[C@@H](O)C2)ncc1-c1cc(C(F)(F)F)cc2[nH]ncc12	binding		competition with immobilised ligand	1 µM	remaining binding	100%
Cn1c2c(c3ccc(Cl)c(Cl)c31)C(C#N)C1(CCOCC1)NC2=O (stereo not drawn)	thermal stability		DSF	10 µM	ΔTm	1.2 °C
NS(=O)(=O)c1cc(NC(=O)Cc2ccccc2)ccc1Oc1cccc(Cl)c1	cell-free assay		competition with immobilised ligand	1 µM	remaining binding	100%
c1ccc(CNc2nc(N3CCOc4ccccc43)nc3c2CCCC3)cc1	target engagement in cells	inhibitor	chemoproteomics	20 mM	inhibition	-7.1%
CN(c1ccnc(CNc2nc(Nc3ccc4c(c3)CC(=O)N4)ncc2C(F)(F)F)n1)S(C)(=O)=O	cell-free assay		competition with immobilised ligand	1 µM	remaining binding	90%
Cc1ccc(C(=O)Nc2ccc(CN3CCN(C)CC3)c(C(F)(F)F)c2)cc1C#Cc1cnc2cccnn12	enzyme activity	inhibitor		23.5 nM	remaining activity	85%
Nc1nc(Nc2ccc(S(N)(=O)=O)cc2)nn1C(=O)c1c(F)cccc1F	cell-free assay			0.5 µM	remaining signal	86.4%
Cc1c(NC(=O)c2cc(C(N)=O)nc3cc(F)ccc23)c(C(F)(F)F)nn1Cc1ccc(C#N)cc1	cell-free assay		competition with immobilised ligand	1 µM	remaining binding	97%
